# A selection follows.
# PGC1a acetyl up: raises PGC1a acetylation signal in U2OS cells. AID 651723. hit rate 0.21% among 350,000. U2OS PGC1a acetylation AlphaScreen, overnight. activation, % at 15.6 µM;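 active = every replicate reaching activation of at least 50%, whatever the mean replicate activation; inconclusive = replicates that disagree or another doubt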;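 also: hits raise the AlphaScreen acetylation signal above neutral controls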
#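 System – flag-PGC1a/GCN5 U2OS cells · Quantity – 7000 U2OS cells per well · Signal – AlphaScreen proximity luminescence, anti-acetyl-lysine antibody · Schedule – overnight compound treatment, 37 °C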
# Hep G6PC suppr: hepatocyte G6PC expression change via PGC-1a acetylation activation | primary mouse hepatocytes, G6PC mRNA qPCR, forskolin | G6PC suppression (normalized activity, % of positive control; higher = more suppression), % at 26 µM | shares compounds with PGC1a acetyl up | 240 tested, under 10 active;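 active = dose curves showing G6PC suppression whose half-maximal dose is at most twice the top valid dose; inconclusive = flat curves with moderate negative activity, or unreliable fits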;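 also: G6PC expression relative to GAPDH housekeeping gene as delta delta Ct; 0% = median of neutral control wells and 100% = median of positive control wells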
# PCK1 hep suppr: PGC-1a acetylation activator altering hepatocyte PCK1 expression | shares compounds with PGC1a acetyl up | primary mouse hepatocytes, PCK1 mRNA qPCR, forskolin-stimulated | PCK1 expression decrease, unspecified at 26 µM | 230 tested, under 10 active | AID 743465;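 active = compounds lowering PCK1 expression whose fitted half-maximal concentration is at most twice the top tested dose; inconclusive = flat fit with moderate opposite-direction effect, or poor fit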;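 also: values are delta delta Ct of PCK1 relative to GAPDH; higher delta delta Ct means lower PCK1 expression so positive values indicate hits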
# PGC1a hep suppr: hepatocyte PGC-1a expression change via PGC-1a acetylation activation | shares compounds with PGC1a acetyl up | primary mouse hepatocytes, PGC-1a mRNA qPCR, forskolin; top dose 26 µM | max activity (PGC-1a expression decrease), % | 240 tested, under 10 active;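 active = compound lowering PGC-1a expression with fitted half-maximal concentration at most twice its top tested dose; inconclusive = flat curve with moderate opposite-direction effect, or poor fit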;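 also: 0% = neutral control wells median and 100% = positive control wells median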
# * marks the source's active call; other numbers are inactive results; i = inactive; ? = inconclusive; nt = no result given; [ ] = another dose, or the depositor's remark.
SMILES,PGC1a acetyl up,Hep G6PC suppr,PCK1 hep suppr,PGC1a hep suppr
CO[C@@H]1CN(C)C(=O)c2cc(NS(=O)(=O)c3ccc(Cl)cc3)ccc2OC[C@H](C)N(C)C[C@H]1C,-60,nt,nt,nt
Cc1ccc(S(=O)(=O)NC2=NCCCCC2)cc1,-46,nt,nt,nt
O=C(CN1CCC(n2c(=O)[nH]c3ccccc32)CC1)NCc1ccc(Cl)s1,nt,-14,-6.3,15
COc1ccc(NC(=O)N(C)C[C@H]2OCc3ccccc3-c3c(n(C)c4ccccc34)C(=O)N([C@@H](C)CO)C[C@H]2C)c(OC)c1,85*,11[9 µM],47,80
Cn1cc(-c2ccc(C(=O)NCc3cccc(Cl)c3)c3occc23)cn1,59*,-68,-9.2,64
Cc1ccc(S(=O)(=O)N2CCCC2)cc1C(=O)O,-59,nt,nt,nt
CC(C)NC(=O)Nc1ccc2c(c1)C(=O)N([C@@H](C)CO)C[C@@H](C)[C@@H](CN(C)S(=O)(=O)c1ccccc1)OCCCC[C@H](C)O2,-105,nt,nt,nt
C=C[C@H]1C(C(=O)OCC)=CC[C@@H](c2ccccc2)N1S(=O)(=O)c1ccc(C)cc1,?,-62,?,57
CC(C)CC(NC(=O)c1ccc(Cl)cc1)C(=O)OCC(=O)c1ccc2c(c1)NC(=O)CO2 (stereo unspecified),-57,nt,nt,nt
CC1(C)CCCN(C(=O)N2c3ccccc3Sc3ccccc32)C1,?,-23,14,82
CCC(=O)NCc1c(C)c(C)n(Cc2ccccc2)c1-n1cccc1,-43,nt,nt,nt
COc1ccccc1NC(=O)/C=C1\SCC(=O)N1C,-93,nt,nt,nt
O=C(NCc1ccccc1)C1Cc2c(-c3ccc4c(c3)OCO4)ccnc2O1 (stereo unspecified),133*,nt,nt,nt
COC(=O)C[C@H]1c2cc(C(F)(F)F)ccc2S(=O)(=O)N1Cc1ccc(OC)cc1,106*,29,70,68
COc1ccc(C(=O)N/N=C(/C)c2cccc(NC(=O)c3ccccc3F)c2)cc1,-51,nt,nt,nt
Cc1ccc(CNC(=O)c2ccc(CS(=O)(=O)c3ccccc3)o2)cc1,-44,nt,nt,nt
O=C(Cn1cnc2c(nnn2Cc2ccc(Cl)cc2)c1=O)c1ccccc1,-50,nt,nt,nt
CC(=O)c1c(C)oc2ccc(N(C(C)=O)S(=O)(=O)c3ccc(Cl)c([N+](=O)[O-])c3)cc12,-61,nt,nt,nt
CC(=O)c1cccc(N(C(=O)c2cnccn2)C(C(=O)NCc2ccccc2)c2ccco2)c1 (stereo unspecified),96*,45,129,188
C[C@H]1CN([C@@H](C)CO)C(=O)c2cc(NC(=O)Nc3cccc4ccccc34)ccc2O[C@H]1CN(C)S(=O)(=O)c1ccc(Cl)cc1,-41,nt,nt,nt
CCOC(=O)c1sc2nc(C)nc(NCc3ccccc3OC)c2c1C,-63,101,149,129
COc1cc(NS(=O)(=O)c2ccc(N)cc2)nc(OC)n1,-57,nt,nt,nt
O=C1CSC(=Nc2ccc(Cl)cc2)N1Cc1ccco1,-47,nt,nt,nt
Fc1ccc(CNC(=S)NCc2ccc(F)cc2)cc1,-87,nt,nt,nt

# Bioassay records (PubChem BioAssay)
